We go through 15 molecules from ChEMBL document CHEMBL2311466, “Synthesis and antibacterial and antifungal evaluation of some chalcone based sulfones and bisulfones” (2013).

Values after ≈ are worked out from the molar mass of the structure shown.

For test [1], the system named is Aspergillus niger. Nature of the test: Antifungal activity against Aspergillus niger after 12 to 18 hrs by micro-well dilution method. Format: functional. The gist of the method:
(§1)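 Broth micro-well dilution per NCCLS, in triplicate. Compounds were stocked at 10 mg/ml in DMSO and diluted to a 1 mg/ml working solution in methanol. Two-fold serial dilutions ran across 10 wells of medium. Clinical isolates were subcultured on Sabouraud dextrose agar at 37 °C for 48-72 h. Cultures were grown in yeast/peptone/D-glucose medium for 12-18 h at 37 °C and sized by OD600 to 10⁴ cfu per well. MIC is the lowest concentration with no visible growth. Amphotericin-B and nystatin served as reference drugs.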

Test [2] relates to Candida albicans. The experiment in a line: Antifungal activity against Candida albicans after 12 to 18 hrs by micro-well dilution method. It is filed as functional. The procedure, abridged:
as §1

Another test has as its system Pseudomonas aeruginosa. The experiment in a line: Antimicrobial activity against Pseudomonas aeruginosa after 12 to 18 hrs by micro-well dilution method. It is filed as functional. The gist of the method: (§2)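 Clinical isolates were tested by broth micro-well dilution per NCCLS, in triplicate. Stocks were 10 mg/ml in DMSO, with a 1 mg/ml working solution in methanol. Two-fold serial dilutions ran across 10 wells. Cultures were grown to log phase in Luria Bertani or nutrient broth for 12-18 h at 37 °C and adjusted by OD600 to 10⁷ cfu per well. MIC is the lowest concentration preventing visible growth. Ampicillin and kanamycin served as reference drugs.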

For another test, the system named is Staphylococcus aureus. The experiment in a line: Antimicrobial activity against Staphylococcus aureus after 12 to 18 hrs by micro-well dilution method. It is filed as functional. The procedure, abridged:
as §2

The subject of a further test is Salmonella typhimurium. The experiment in a line: Antimicrobial activity against Salmonella typhimurium after 12 to 18 hrs by micro-well dilution method. Format: functional, Salmonella enterica subsp. enterica serovar Typhimurium. Particulars: Salmonella enterica. The gist of the method:
as §2

The next test deals with Bacillus subtilis. Nature of the test: Antimicrobial activity against Bacillus subtilis after 12 to 18 hrs by micro-well dilution method. It is filed as functional. The procedure, abridged:
as §2

The subject of test [3] is Candida albicans. The experiment in a line: Antifungal activity against Candida albicans after 12 to 18 hrs by broth microdilution method. It is filed as functional. The gist of the method: (§3)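 Clinical isolate from a medical college microbiology department, subcultured on Sabouraud dextrose agar at 37 °C for 48–72 h. Liquid culture was grown in yeast/peptone/D-glucose medium for 12–18 h at 37 °C, then diluted by OD600 to 10⁴ cfu/100 per well. Compounds were made as a 10 mg/ml DMSO stock and a 1 mg/ml methanol working solution. Twofold serial dilutions ran across 10 wells, in triplicate, per NCCLS micro-well dilution. MIC was the lowest concentration with no visible growth.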

The test system of test [4] is Aspergillus niger. Nature of the test: Antifungal activity against Aspergillus niger after 12 to 18 hrs by broth microdilution method. It is filed as functional. The gist of the method:
as §3

Take `O=C(CC(c1ccc(Cl)cc1)S(=O)(=O)c1ccccc1)c1ccc(Cl)cc1` (stereo not drawn): the MIC against Aspergillus niger [1] was 15.6 µg/mL (≈ 37.2 µM); in the test with Candida albicans [2], 31.2 µg/mL (≈ 74.5 µM); in the test on Pseudomonas aeruginosa it was 125 µg/mL (≈ 298 µM); with Staphylococcus aureus it was 250 µg/mL (≈ 596 µM); against Salmonella typhimurium it was 125 µg/mL (≈ 298 µM); against Bacillus subtilis it was 15.6 µg/mL (≈ 37.2 µM).

For the molecule NYSTATIN, the MIC in the test on Candida albicans [3] and against Aspergillus niger [4] was 7.81 µg/mL each time.

As for `COc1ccc(C(CC(=O)c2ccc(Br)cc2)S(=O)(=O)c2ccccc2)cc1OC` (stereo not drawn), the MIC was 15.6 µg/mL (≈ 31.9 µM) in the test on Aspergillus niger [1]; 15.6 µg/mL (≈ 31.9 µM) with Candida albicans [2]; 62.5 µg/mL (≈ 128 µM) with Pseudomonas aeruginosa; 62.5 µg/mL (≈ 128 µM) in the test on Staphylococcus aureus; 1.95 µg/mL (≈ 3.98 µM) against Salmonella typhimurium; 62.5 µg/mL (≈ 128 µM) against Bacillus subtilis.

`Cc1ccc(C(CC(=O)CC(c2ccc(C)cc2)S(=O)(=O)c2ccccc2)S(=O)(=O)c2ccccc2)cc1` (stereo not drawn): the MIC against Aspergillus niger [1] came out at 31.2 µg/mL (≈ 57.2 µM); with Candida albicans [2], 1.95 µg/mL (≈ 3.57 µM); with Pseudomonas aeruginosa, 62.5 µg/mL (≈ 114 µM); against Staphylococcus aureus it was 62.5 µg/mL (≈ 114 µM); against Salmonella typhimurium, 31.2 µg/mL (≈ 57.2 µM); with Bacillus subtilis, 62.5 µg/mL (≈ 114 µM).

Consider `O=C(CC(c1cccc([N+](=O)[O-])c1)S(=O)(=O)c1ccccc1)c1ccc(Cl)cc1` (stereo not drawn), for which the MIC was 62.5 µg/mL (≈ 145 µM) in the test on Aspergillus niger [1]; 1.95 µg/mL (≈ 4.54 µM) in the test with Candida albicans [2]; 62.5 µg/mL (≈ 145 µM) in the test with Pseudomonas aeruginosa; 125 µg/mL (≈ 291 µM) against Staphylococcus aureus; 62.5 µg/mL (≈ 145 µM) in the test with Salmonella typhimurium; 62.5 µg/mL (≈ 145 µM) against Bacillus subtilis.

Turning to `COc1cc(C(CC(=O)c2ccc(Br)cc2)S(=O)(=O)c2ccccc2)cc(OC)c1OC` (stereo not drawn), the MIC in the test with Aspergillus niger [1] is 7.81 µg/mL (≈ 15 µM); in the test with Candida albicans [2] it was 3.9 µg/mL (≈ 7.51 µM); against Pseudomonas aeruginosa it was 125 µg/mL (≈ 241 µM); against Staphylococcus aureus, 125 µg/mL (≈ 241 µM); against Salmonella typhimurium it was 1.95 µg/mL (≈ 3.75 µM); with Bacillus subtilis, 31.2 µg/mL (≈ 60.2 µM).

Turning to `O=C(CC(c1ccccc1)S(=O)(=O)c1ccccc1)c1ccccc1` (stereo not drawn), the MIC against Aspergillus niger [1] turned out to be 7.81 µg/mL (≈ 22.3 µM); in the test with Candida albicans [2], 3.9 µg/mL (≈ 11.1 µM); with Pseudomonas aeruginosa, 125 µg/mL (≈ 357 µM); with Staphylococcus aureus, 62.5 µg/mL (≈ 178 µM); against Salmonella typhimurium it was 1.95 µg/mL (≈ 5.56 µM); in the test with Bacillus subtilis, 31.2 µg/mL (≈ 89.2 µM).

Turning to `COc1ccc(C(CC(=O)CC(c2ccc(OC)cc2)S(=O)(=O)c2ccccc2)S(=O)(=O)c2ccccc2)cc1` (stereo not drawn), the MIC in the test with Aspergillus niger [1] came out at 125 µg/mL (≈ 216 µM); against Candida albicans [2] it was 125 µg/mL (≈ 216 µM); in the test on Pseudomonas aeruginosa, 125 µg/mL (≈ 216 µM); in the test on Staphylococcus aureus it was 250 µg/mL (≈ 432 µM); with Salmonella typhimurium, 62.5 µg/mL (≈ 108 µM); against Bacillus subtilis it was 31.2 µg/mL (≈ 54 µM).

`C[C@@H]1[C@H](O)[C@@H](C)/C=C/C=C/C=C/C=C/C=C/C=C/C=C/[C@H](O[C@@H]2O[C@H](C)[C@@H](O)[C@H](N)[C@@H]2O)C[C@@H]2O[C@](O)(C[C@@H](O)C[C@@H](O)[C@H](O)CC[C@@H](O)C[C@@H](O)CC(=O)O[C@H]1C)C[C@H](O)[C@H]2C(=O)O` [AMPHOTERICIN B]: the MIC worked out at 15.6 µg/mL (≈ 16.9 µM) against Candida albicans [3] and 500 µg/mL (≈ 541 µM) against Aspergillus niger [4].

Regarding `O=C(CC(c1ccccc1)S(=O)(=O)c1ccccc1)c1ccc(Br)cc1` (stereo not drawn), the MIC was 62.5 µg/mL (≈ 146 µM) against Aspergillus niger [1]; 125 µg/mL (≈ 291 µM) with Candida albicans [2]; 62.5 µg/mL (≈ 146 µM) with Pseudomonas aeruginosa; 125 µg/mL (≈ 291 µM) in the test on Staphylococcus aureus; 250 µg/mL (≈ 582 µM) in the test on Salmonella typhimurium; 62.5 µg/mL (≈ 146 µM) with Bacillus subtilis.

Turning to `O=C(CC(c1ccc(Cl)cc1)S(=O)(=O)c1ccccc1)CC(c1ccc(Cl)cc1)S(=O)(=O)c1ccccc1` (stereo not drawn), the minimal inhibitory concentration (MIC) with Aspergillus niger [1] stood at 125 µg/mL (≈ 213 µM); in the test with Candida albicans [2], 1.95 µg/mL (≈ 3.32 µM); with Pseudomonas aeruginosa it was 250 µg/mL (≈ 425 µM); against Staphylococcus aureus, 250 µg/mL (≈ 425 µM); with Salmonella typhimurium, 15.6 µg/mL (≈ 26.6 µM); in the test with Bacillus subtilis it was 31.2 µg/mL (≈ 53.2 µM).

On to `O=C(CC(c1ccc(Cl)cc1)S(=O)(=O)c1ccccc1)c1ccccc1` (stereo not drawn), for which the MIC is 125 µg/mL (≈ 325 µM) in the test on Aspergillus niger [1]; 1.95 µg/mL (≈ 5.07 µM) against Candida albicans [2]; 62.5 µg/mL (≈ 162 µM) against Pseudomonas aeruginosa; 125 µg/mL (≈ 325 µM) against Staphylococcus aureus; 125 µg/mL (≈ 325 µM) in the test with Salmonella typhimurium; 62.5 µg/mL (≈ 162 µM) in the test with Bacillus subtilis.

With `CC1(C)S[C@@H]2[C@H](NC(=O)[C@H](N)c3ccccc3)C(=O)N2[C@H]1C(=O)O` [AMPICILLIN], the MIC with Pseudomonas aeruginosa turned out to be 125 µg/mL (≈ 358 µM); against Staphylococcus aureus it was 500 µg/mL (≈ 1430 µM); with Salmonella typhimurium it was 125 µg/mL (≈ 358 µM); against Bacillus subtilis, 250 µg/mL (≈ 715 µM).

For the molecule `O=C(CC(c1ccccc1)S(=O)(=O)c1ccccc1)CC(c1ccccc1)S(=O)(=O)c1ccccc1` (stereo not drawn), the MIC in the test on Aspergillus niger [1] is 125 µg/mL (≈ 241 µM); with Candida albicans [2], 250 µg/mL (≈ 482 µM); against Pseudomonas aeruginosa, 62.5 µg/mL (≈ 121 µM); against Staphylococcus aureus, 62.5 µg/mL (≈ 121 µM); against Salmonella typhimurium, 250 µg/mL (≈ 482 µM); against Bacillus subtilis it was 125 µg/mL (≈ 241 µM).

With `NC[C@H]1O[C@H](O[C@H]2[C@H](O)[C@@H](O[C@H]3O[C@H](CO)[C@@H](O)[C@H](N)[C@H]3O)[C@H](N)C[C@@H]2N)[C@H](O)[C@@H](O)[C@@H]1O` [KANAMYCIN], the minimal inhibitory concentration (MIC) was found to be 250 µg/mL (≈ 516 µM) against Pseudomonas aeruginosa, 500 µg/mL (≈ 1030 µM) with Staphylococcus aureus, 15.6 µg/mL (≈ 32.2 µM) against Salmonella typhimurium and 7.81 µg/mL (≈ 16.1 µM) in the test on Bacillus subtilis.
